This note sets out measurements from ChEMBL document CHEMBL4699663, “Design, synthesis, and biological activity of novel semicarbazones as potent Ryanodine receptor1 inhibitors of Alzheimer's disease” (Bioorg Med Chem, 2021).

≈ marks a conversion by molar mass, not a printed value. Calls of active or inactive are those of the source. No cut-off for these calls is given here.

For data set [1], the species on record is Homo sapiens. Kind of data set: Inhibition of RYR-1 R614C mutant (unknown origin) expressed in cells assessed as inhibition of store overload-induced Ca2+ release at 0.1 uM after 3 mins by fura-2AM dye based microscopic analysis relative to control. The format is cell-based.
The species entered for data set [2] is Homo sapiens. Kind of data set: Inhibition of RYR-1 R614C mutant (unknown origin) expressed in cells assessed as inhibition of store overload-induced Ca2+ release at 3 uM after 3 mins by fura-2AM dye based microscopic analysis relative to control. The format is cell-based.
The species entered for data set [3] is Homo sapiens. Kind of data set: Inhibition of RYR-1 R614C mutant (unknown origin) expressed in cells assessed as inhibition of store overload-induced Ca2+ release at 10 uM after 3 mins by fura-2AM dye based microscopic analysis relative to control. The format is cell-based.
The nature of data set [4]: Kinetic aqueous solubility of the compound in PBS at pH 7.4 by turbidimetric analysis. The format is physicochemical. To be noted: read-out: Kinetic_solubility. A digest of the protocol: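 Turbidimetric kinetic solubility: DMSO stocks were diluted 100-fold into PBS pH 7.4, giving eight final concentrations (1.6–200 mM as printed). After 2 h incubation, absorbance was read at 540 nm. Wells above blank mean + 3 SD counted as turbid, and the highest clear concentration was taken as the solubility.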

Data set [5] deals with Acetylcholinesterase (Electrophorus electricus) (UniProt O42275). Briefly: Inhibition of electric eel AChE at 5 uM using acetylthiocholine iodide as substrate preincubated with enzyme for 30 mins followed by substrate addition and measured for 10 mins by Ellman's method relative to control. Particulars: time 40.0 min. In outline:
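Electrophorus electricus AChE at 0.25 U/mL, with 60 µM DTNB in 0.05 M phosphate buffer pH 8, was incubated 30 min with the DMSO-dissolved inhibitor. The reaction was then started with 1.5 mM acetylthiocholine iodide and read at 412 nm for 10 min. Percent inhibition was taken from reaction rates versus control, from three experiments run in triplicate.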
A general note: Ellman's reagent forms a yellow product with free thiols.

For data set [6], the species on record is Homo sapiens. Briefly: Inhibition of RYR-1 R614C mutant (unknown origin) expressed in cells assessed as inhibition of store overload-induced Ca2+ release after 3 mins by microscopic analysis. The format is cell-based. To be noted: dose microM 0.1-10, time 3.0 min.
The species named for data set [7] is Homo sapiens. Briefly: Inhibition of RYR-1 R614C mutant (unknown origin) expressed in cells assessed as inhibition of store overload-induced Ca2+ release at 0.1 uM after 3 mins by fura-2AM dye based microscopic analysis. Type of data set: cell-based.
Data set [8] is filed under the species Homo sapiens. Kind of data set: Inhibition of RYR-1 R614C mutant (unknown origin) expressed in cells assessed as inhibition of store overload-induced Ca2+ release at 3 uM after 3 mins by fura-2AM dye based microscopic analysis. Type of data set: cell-based.
The species named for data set [9] is Homo sapiens. Briefly: Inhibition of RYR-1 R614C mutant (unknown origin) expressed in cells assessed as inhibition of store overload-induced Ca2+ release at 10 uM after 3 mins by fura-2AM dye based microscopic analysis. The format is cell-based.
Data set [10] is described as follows: Toxicity in SPF grade FAD mouse assessed as effect on body weight at 3.2 mg/kg, ip administered for 30 consecutive days. The format is organism-based. Particulars: in vivo, 720 h, time 30 day. A digest of the protocol:
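Mixed-sex FAD mice, 5 months old, were given 3.2 mg/kg/day intraperitoneally in DMSO (1.12 mg/ml) for 30 consecutive days; controls received the same volume of DMSO. Body weight was measured daily during dosing and reported as mean ± SD (n = 7).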

In data set [11] the test system is Mus musculus. Kind of data set: Cognitive enhancing effect in SPF grade FAD mouse assessed as reduction in mean escape latency time at 3.2 mg/kg, ip measured on day 2 by Morris water maze test (reference value: 36.72 sec). The format is functional. Particulars: time 2 day. In outline: (§1)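 Mixed-sex FAD mice, 5 months old at dosing, given 3.2 mg/kg intraperitoneally in DMSO (1.12 mg/ml) daily for 30 days; controls got the same volume of DMSO. Morris water maze training started after dosing. Mice entered the water facing the wall from four entry points in turn, and time to find and climb the platform was recorded. Data are mean ± SD, analysed by ANOVA.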

In data set [12] the test system is Mus musculus. Kind of data set: Cognitive enhancing effect in SPF grade FAD mouse assessed as reduction in mean escape latency time at 3.2 mg/kg, ip measured on day 3 by Morris water maze test (reference value: 35.59 sec). Type of data set: functional. To be noted: time 3 day. A digest of the protocol: as §1
The test system of data set [13] is Mus musculus. Briefly: Cognitive enhancing effect in SPF grade FAD mouse assessed as reduction in mean escape latency time at 3.2 mg/kg, ip measured on day 4 by Morris water maze test (reference value: 31.99 sec). To be noted: time 4 day. The format is functional. A digest of the protocol:
as §1

For data set [14], the system named is Mus musculus. Kind of data set: Improvement in learning and spatial memory in SPF grade FAD mouse assessed as swimming time on target zone at 3.2 mg/kg, ip measured 24 hrs post trial training by probe test (reference value: 23.1 +/- 1.1 %). The format is functional.

Acetylcholinesterase (Electrophorus electricus), sequence (O42275 24-633 limits assumed): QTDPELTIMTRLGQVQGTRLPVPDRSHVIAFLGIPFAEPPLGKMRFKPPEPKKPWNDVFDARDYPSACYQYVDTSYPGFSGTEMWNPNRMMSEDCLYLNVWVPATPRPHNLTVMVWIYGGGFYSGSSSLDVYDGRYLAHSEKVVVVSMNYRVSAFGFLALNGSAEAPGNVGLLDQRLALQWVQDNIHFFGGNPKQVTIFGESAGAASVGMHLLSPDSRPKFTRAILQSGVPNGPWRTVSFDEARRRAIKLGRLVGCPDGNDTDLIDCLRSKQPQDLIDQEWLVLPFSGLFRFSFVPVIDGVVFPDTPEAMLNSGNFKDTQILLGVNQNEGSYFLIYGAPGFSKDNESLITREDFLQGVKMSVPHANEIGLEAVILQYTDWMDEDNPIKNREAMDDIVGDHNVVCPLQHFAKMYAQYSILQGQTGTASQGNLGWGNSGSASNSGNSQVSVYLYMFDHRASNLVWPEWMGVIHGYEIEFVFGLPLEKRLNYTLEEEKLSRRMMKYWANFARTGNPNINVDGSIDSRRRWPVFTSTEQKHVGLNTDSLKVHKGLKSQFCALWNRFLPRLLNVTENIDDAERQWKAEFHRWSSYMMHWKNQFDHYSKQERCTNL

By inhibition is commonly meant the share of the control response that was lost under treatment. As to `O=C(N/N=C/c1ccc(-c2ccc([N+](=O)[O-])cc2)o1)Nc1ccccc1`, the inhibition was 15.9% in the data set listed under Homo sapiens [1]; 35.8% in the data set listed under Homo sapiens [2]; 93.9% in the data set listed under Homo sapiens [3]; 19.3% in data set [5]; “Dose-dependent effect” in the data set filed under Homo sapiens [6]. In [4], the solubility kinetic stood at 60 µM (≈ 21 µg/mL).
For the compound `O=C(NCc1cccc(Cl)c1Cl)N/N=C/c1ccc(-c2ccc([N+](=O)[O-])cc2)o1`, the values for the inhibition in the data set filed under Homo sapiens [3] and in the data set listed under Homo sapiens [6] were 30.6% and “Dose-dependent effect”, respectively.
As for `CN(/N=C/c1ccc(-c2ccc([N+](=O)[O-])cc2)o1)C(=O)n1ccnc1`, the inhibition in the data set listed under Homo sapiens [1] was 23%; in the data set listed under Homo sapiens [2] it was 53.5%; in the data set filed under Homo sapiens [3] it was 74.9%; in the data set listed under Homo sapiens [6], “Dose-dependent effect”.
Regarding `Cc1ccc(CNC(=O)N/N=C/c2ccc(-c3ccc([N+](=O)[O-])cc3)o2)cc1`, the inhibition in the data set listed under Homo sapiens [3] was 35.4%; in the data set filed under Homo sapiens [6], “Dose-dependent effect”.
As to `O=C(NCc1ccccc1)N/N=C/c1ccc(-c2ccc([N+](=O)[O-])cc2)o1`, the inhibition in the data set filed under Homo sapiens [2] was 23.1%; in the data set listed under Homo sapiens [3], 48.6%; in the data set listed under Homo sapiens [6] it was “Dose-dependent effect”.
In the case of `O=C(NCc1ccc(Cl)cc1)N/N=C/c1ccc(-c2ccc([N+](=O)[O-])cc2)o1`, the inhibition in the data set listed under Homo sapiens [1] was 27.1%; in the data set filed under Homo sapiens [2] it was 48.6%; in the data set listed under Homo sapiens [3], 70.4%; in the data set filed under Homo sapiens [6], “Dose-dependent effect”.
Take `O=C(N/N=C/c1ccc(-c2ccc([N+](=O)[O-])cc2)o1)Nc1ccccc1OC(F)(F)F`: the values for the inhibition in the data set listed under Homo sapiens [2], in the data set listed under Homo sapiens [3] and in the data set listed under Homo sapiens [6] were 20.4%, 57.1% and “Dose-dependent effect”, respectively.
In the case of `Cc1ccccc1NC(=O)N/N=C/c1ccc(-c2ccc([N+](=O)[O-])cc2)o1`, the inhibition result in the data set listed under Homo sapiens [7], in the data set listed under Homo sapiens [8] and in the data set listed under Homo sapiens [9] was “inactive” throughout. Further, in data set [5], the inhibition was 18.2%.
Regarding `O=C(NCc1ccc(Cl)cc1Cl)N/N=C/c1ccc(-c2ccc([N+](=O)[O-])cc2)o1`, the inhibition is 16.2% in the data set listed under Homo sapiens [3], 8.9% in [5] and “Dose-dependent effect” in the data set filed under Homo sapiens [6].
With `O=C1CN(/N=C/c2ccc(-c3ccc([N+](=O)[O-])cc3)o2)C(O)=N1` [DANTROLENE], in data set [4], the solubility kinetic is 560 µM (≈ 176 µg/mL).
On to `O=C(N/N=C/c1ccc(-c2ccc([N+](=O)[O-])cc2)o1)Nc1ccc(Br)cc1`, for which the inhibition is 13.2% in the data set filed under Homo sapiens [1], 31.3% in the data set filed under Homo sapiens [2], 52.9% in the data set listed under Homo sapiens [3] and “Dose-dependent effect” in the data set listed under Homo sapiens [6].
Consider `Cc1ccc(NC(=O)N/N=C/c2ccc(-c3ccc([N+](=O)[O-])cc3)o2)cc1`, for which the inhibition is 10.8% in the data set listed under Homo sapiens [2], 29.5% in the data set listed under Homo sapiens [3] and “Dose-dependent effect” in the data set listed under Homo sapiens [6].
Turning to `COc1ccccc1NC(=O)N/N=C/c1ccc(-c2ccc([N+](=O)[O-])cc2)o1`, the inhibition was 30.6% in the data set listed under Homo sapiens [3] and “Dose-dependent effect” in the data set listed under Homo sapiens [6].
With `O=C(NCc1ccc(F)cc1)N/N=C/c1ccc(-c2ccc([N+](=O)[O-])cc2)o1`, the inhibition in the data set listed under Homo sapiens [1] was 23.6%; in the data set listed under Homo sapiens [2], 35.1%; in the data set listed under Homo sapiens [3] it was 76.1%; in the data set filed under Homo sapiens [6] it was “Dose-dependent effect”.
As for `O=C(N/N=C/c1ccc(-c2ccc([N+](=O)[O-])cc2)o1)Nc1ccccc1Br`, the inhibition in the data set filed under Homo sapiens [1] was 20.1%; in the data set listed under Homo sapiens [2], 38.5%; in the data set listed under Homo sapiens [3], 67.1%; in the data set filed under Homo sapiens [6], “Dose-dependent effect”.
The like results for `O=C(N/N=C/c1ccc(-c2ccc([N+](=O)[O-])cc2)o1)Nc1cccc(Br)c1` were, in that order, 26.7%, 67.1%, 67.1% and “Dose-dependent effect”.
For the compound `O=C(N/N=C/c1ccc(-c2ccc([N+](=O)[O-])cc2)o1)Nc1ccc([N+](=O)[O-])cc1`, the inhibition in the data set listed under Homo sapiens [2] is 14.1%; in the data set listed under Homo sapiens [3] it was 32%; in the data set listed under Homo sapiens [6], “Dose-dependent effect”.
For the compound `O=C1CN(/N=C/c2ccc(-c3ccc([N+](=O)[O-])cc3)o2)C(=O)N1`, the inhibition in the data set listed under Homo sapiens [1] was 30.8%; in the data set filed under Homo sapiens [2] it was 73.1%; in the data set listed under Homo sapiens [3] it was 94.2%; in [5] it was 0.1%; in the data set listed under Homo sapiens [6], “Dose-dependent effect”.
As to `Cc1cccc(NC(=O)N/N=C/c2ccc(-c3ccc([N+](=O)[O-])cc3)o2)c1`, the inhibition in the data set filed under Homo sapiens [1] was 10.7%; in the data set filed under Homo sapiens [2], 15.2%; in the data set filed under Homo sapiens [3], 34.6%; in the data set filed under Homo sapiens [6], “Dose-dependent effect”.
`O=C(NCc1ccc(Cl)c(Cl)c1)N/N=C/c1ccc(-c2ccc([N+](=O)[O-])cc2)o1`: the inhibition in the data set listed under Homo sapiens [2] is 25.3%; in the data set listed under Homo sapiens [3], 37.2%; in the data set listed under Homo sapiens [6], “Dose-dependent effect”.
The like results for `O=C(N/N=C/c1ccc(-c2ccc([N+](=O)[O-])cc2)o1)Nc1ccccc1Cl` were, in that order, 25.1%, 50.1% and “Dose-dependent effect”.
Regarding `O=C(NCc1ccccc1F)N/N=C/c1ccc(-c2ccc([N+](=O)[O-])cc2)o1`, the inhibition was 26.1% in the data set filed under Homo sapiens [2], 44.6% in the data set filed under Homo sapiens [3] and “Dose-dependent effect” in the data set filed under Homo sapiens [6].
In the case of `O=C(N/N=C/c1ccc(-c2ccc([N+](=O)[O-])cc2)o1)Nc1ccccc1C(F)(F)F`, the inhibition in the data set listed under Homo sapiens [1] is 12.6%; in the data set listed under Homo sapiens [2], 30.1%; in the data set filed under Homo sapiens [3], 55.5%; in the data set filed under Homo sapiens [6], “Dose-dependent effect”.
Take `CN(/N=C/c1ccc(-c2ccc([N+](=O)[O-])cc2)o1)C(=O)c1cncn1C`: the inhibition in the data set filed under Homo sapiens [1] was 24.5%; in the data set filed under Homo sapiens [2], 70.5%; in the data set listed under Homo sapiens [3], 82.5%; in [5] it was 14.3%; in the data set filed under Homo sapiens [6] it was “Dose-dependent effect”. In [4], the solubility kinetic was 480 µM (≈ 170 µg/mL).
For the compound `O=C(N/N=C/c1ccc(-c2ccc([N+](=O)[O-])cc2)o1)n1ccnc1`, the inhibition was 26.1% in the data set filed under Homo sapiens [1], 48.4% in the data set filed under Homo sapiens [2], 68.2% in the data set filed under Homo sapiens [3] and “Dose-dependent effect” in the data set filed under Homo sapiens [6].
The like results for `O=C(NCc1ccc(C(F)(F)F)cc1)N/N=C/c1ccc(-c2ccc([N+](=O)[O-])cc2)o1` were, in that order, 19.7%, 27.9%, 53.1% and “Dose-dependent effect”.
`O=C(N/N=C/c1ccc(-c2ccc([N+](=O)[O-])cc2)o1)c1cnc[nH]1`: the inhibition in the data set filed under Homo sapiens [1] is 31.5%; in the data set listed under Homo sapiens [2], 77.2%; in the data set filed under Homo sapiens [3] it was 93.7%; in data set [5] it was 24.8%; in the data set listed under Homo sapiens [6] it was “Dose-dependent effect”. Further, in data set [4], the solubility kinetic amounted to 580 µM (≈ 189 µg/mL). The results for the Activity result (in data set [10]; with Mus musculus [14]) were “Non-Toxic” and 35.7%, respectively. For the same compound, the values for the Time in the data set with Mus musculus [11], with Mus musculus [12] and with Mus musculus [13] were 29.89 s, 25.12 s and 16.23 s, respectively.
On to `O=C(NCc1cccc(F)c1)N/N=C/c1ccc(-c2ccc([N+](=O)[O-])cc2)o1`, for which the inhibition in the data set listed under Homo sapiens [2] is 25.8%; in the data set listed under Homo sapiens [3], 72.1%; in data set [5], 33.6%; in the data set listed under Homo sapiens [6] it was “Dose-dependent effect”.
